In ChEMBL document CHEMBL5058577, “EUbOPEN Chemogenomics Library 2 (Multiplex)” (2022):

System: Fibroblast
Assay: Multiplex assay against human fibroblast
Format: toxicity, cell-based
How it was run: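 Phenotypes for tubulin, mitochondrial mass and membrane permeability are expressed as per cents of healthy-nucleus cells. Cells were stained live at seeding with Hoechst33342, BioTracker Green Microtubule Cytoskeleton Dye, MitoTracker Red and Annexin V Alexa Fluor 680, then imaged after compound addition on a CQ1 microscope at 37°C and 5% CO2. Machine-learning gating in CellPathfinder separated Hoechst high-intensity objects from normal cells, divided normal cells by nuclear state (healthy, pyknosed, fragmented) and divided pyknosed cells into mitotic or apoptotic.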

[1] = 12 h, 1 µM, compound concentration 1 uM, replicate 1
[2] = 12 h, 1 µM, compound concentration 1 uM, replicate 2
[3] = 12 h, 10 µM, compound concentration 10 uM, replicate 1
[4] = 12 h, 10 µM, compound concentration 10 uM, replicate 2
[5] = 24 h, 1 µM, compound concentration 1 uM, replicate 1
[6] = 24 h, 1 µM, compound concentration 1 uM, replicate 2
[7] = 24 h, 10 µM, compound concentration 10 uM, replicate 1
[8] = 24 h, 10 µM, compound concentration 10 uM, replicate 2
[9] = 48 h, 1 µM, compound concentration 1 uM, replicate 1
[10] = 48 h, 1 µM, compound concentration 1 uM, replicate 2
[11] = 48 h, 10 µM, compound concentration 10 uM, replicate 1
[12] = 48 h, 10 µM, compound concentration 10 uM, replicate 2

COc1cc(C(=O)N2CC[C@@H](O)[C@@H](N)C2)cc2nc(-c3cc4ccccc4n3CC3CC3)n(C)c12.Cl
Population Apoptotic (%) [1]: 21%
Population Fragmented Nuclei (%) [1]: 25%
Population Healthy Nuclei (%) [1]: 62%
Population Hoechst High Intensity Objects (%) [1]: 2%
Population Membrane Permeable-Phenotype (%) [1]: 0%
Population Mitochondria Different-Phenotype (%) [1]: 4%
Population Mitotic Cells (%) [1]: 78%
Population Normal (%) [1]: 97%
Population Pyknosed Nuclei (%) [1]: 12%
Population Tubulin-Different-Phenotype (%) [1]: 55%
Total Cell Count [1]: 160
Population Apoptotic (%) [2]: 48%
Population Fragmented Nuclei (%) [2]: 24%
Population Healthy Nuclei (%) [2]: 44%
Population Hoechst High Intensity Objects (%) [2]: 3%
Population Membrane Permeable-Phenotype (%) [2]: 10%
Population Mitochondria Different-Phenotype (%) [2]: 14%
Population Mitotic Cells (%) [2]: 51%
Population Normal (%) [2]: 96%
Population Pyknosed Nuclei (%) [2]: 31%
Population Tubulin-Different-Phenotype (%) [2]: 69%
Total Cell Count [2]: 130
Population Apoptotic (%) [3]: 60%
Population Fragmented Nuclei (%) [3]: 22%
Population Healthy Nuclei (%) [3]: 57%
Population Hoechst High Intensity Objects (%) [3]: 6%
Population Membrane Permeable-Phenotype (%) [3]: 0%
Population Mitochondria Different-Phenotype (%) [3]: 34%
Population Mitotic Cells (%) [3]: 40%
Population Normal (%) [3]: 93%
Population Pyknosed Nuclei (%) [3]: 19%
Population Tubulin-Different-Phenotype (%) [3]: 97%
Total Cell Count [3]: 271
Population Apoptotic (%) [4]: 48%
Population Fragmented Nuclei (%) [4]: 30%
Population Healthy Nuclei (%) [4]: 44%
Population Hoechst High Intensity Objects (%) [4]: 10%
Population Membrane Permeable-Phenotype (%) [4]: 2%
Population Mitochondria Different-Phenotype (%) [4]: 25%
Population Mitotic Cells (%) [4]: 51%
Population Normal (%) [4]: 89%
Population Pyknosed Nuclei (%) [4]: 25%
Population Tubulin-Different-Phenotype (%) [4]: 92%
Total Cell Count [4]: 179
Population Apoptotic (%) [5]: 55%
Population Fragmented Nuclei (%) [5]: 24%
Population Healthy Nuclei (%) [5]: 62%
Population Hoechst High Intensity Objects (%) [5]: 3%
Population Membrane Permeable-Phenotype (%) [5]: 0%
Population Mitochondria Different-Phenotype (%) [5]: 5%
Population Mitotic Cells (%) [5]: 45%
Population Normal (%) [5]: 96%
Population Pyknosed Nuclei (%) [5]: 13%
Population Tubulin-Different-Phenotype (%) [5]: 51%
Total Cell Count [5]: 158
Population Apoptotic (%) [6]: 60%
Population Fragmented Nuclei (%) [6]: 31%
Population Healthy Nuclei (%) [6]: 36%
Population Hoechst High Intensity Objects (%) [6]: 4%
Population Membrane Permeable-Phenotype (%) [6]: 4%
Population Mitochondria Different-Phenotype (%) [6]: 20%
Population Mitotic Cells (%) [6]: 39%
Population Normal (%) [6]: 95%
Population Pyknosed Nuclei (%) [6]: 31%
Population Tubulin-Different-Phenotype (%) [6]: 79%
Total Cell Count [6]: 125
Population Apoptotic (%) [7]: 73%
Population Fragmented Nuclei (%) [7]: 15%
Population Healthy Nuclei (%) [7]: 68%
Population Hoechst High Intensity Objects (%) [7]: 7%
Population Membrane Permeable-Phenotype (%) [7]: 0%
Population Mitochondria Different-Phenotype (%) [7]: 55%
Population Mitotic Cells (%) [7]: 26%
Population Normal (%) [7]: 92%
Population Pyknosed Nuclei (%) [7]: 16%
Population Tubulin-Different-Phenotype (%) [7]: 94%
Total Cell Count [7]: 274
Population Apoptotic (%) [8]: 62%
Population Fragmented Nuclei (%) [8]: 27%
Population Healthy Nuclei (%) [8]: 54%
Population Hoechst High Intensity Objects (%) [8]: 5%
Population Membrane Permeable-Phenotype (%) [8]: 3%
Population Mitochondria Different-Phenotype (%) [8]: 41%
Population Mitotic Cells (%) [8]: 37%
Population Normal (%) [8]: 94%
Population Pyknosed Nuclei (%) [8]: 17%
Population Tubulin-Different-Phenotype (%) [8]: 92%
Total Cell Count [8]: 174
Population Apoptotic (%) [9]: 80%
Population Fragmented Nuclei (%) [9]: 22%
Population Healthy Nuclei (%) [9]: 67%
Population Hoechst High Intensity Objects (%) [9]: 6%
Population Membrane Permeable-Phenotype (%) [9]: 0%
Population Mitochondria Different-Phenotype (%) [9]: 8%
Population Mitotic Cells (%) [9]: 20%
Population Normal (%) [9]: 93%
Population Pyknosed Nuclei (%) [9]: 10%
Population Tubulin-Different-Phenotype (%) [9]: 44%
Total Cell Count [9]: 161
Population Apoptotic (%) [10]: 64%
Population Fragmented Nuclei (%) [10]: 38%
Population Healthy Nuclei (%) [10]: 41%
Population Hoechst High Intensity Objects (%) [10]: 1%
Population Membrane Permeable-Phenotype (%) [10]: 3%
Population Mitochondria Different-Phenotype (%) [10]: 16%
Population Mitotic Cells (%) [10]: 35%
Population Normal (%) [10]: 98%
Population Pyknosed Nuclei (%) [10]: 20%
Population Tubulin-Different-Phenotype (%) [10]: 80%
Total Cell Count [10]: 153
Population Apoptotic (%) [11]: 86%
Population Fragmented Nuclei (%) [11]: 20%
Population Healthy Nuclei (%) [11]: 64%
Population Hoechst High Intensity Objects (%) [11]: 8%
Population Membrane Permeable-Phenotype (%) [11]: 0%
Population Mitochondria Different-Phenotype (%) [11]: 62%
Population Mitotic Cells (%) [11]: 13%
Population Normal (%) [11]: 91%
Population Pyknosed Nuclei (%) [11]: 15%
Population Tubulin-Different-Phenotype (%) [11]: 94%
Total Cell Count [11]: 256
Population Fragmented Nuclei (%) [12]: 32%
Population Healthy Nuclei (%) [12]: 55%
Population Hoechst High Intensity Objects (%) [12]: 4%
Population Mitochondria Different-Phenotype (%) [12]: 36%
Population Normal (%) [12]: 95%
Population Pyknosed Nuclei (%) [12]: 11%
Total Cell Count [12]: 193

CCn1c(-c2nc3cc(C(=O)N4CCCC(N)C4)ccc3n2C)cc2ccccc21.Cl (centres undefined)
Population Apoptotic (%) [1]: 63%
Population Fragmented Nuclei (%) [1]: 17%
Population Healthy Nuclei (%) [1]: 67%
Population Hoechst High Intensity Objects (%) [1]: 3%
Population Membrane Permeable-Phenotype (%) [1]: 0%
Population Mitochondria Different-Phenotype (%) [1]: 4%
Population Mitotic Cells (%) [1]: 36%
Population Normal (%) [1]: 96%
Population Pyknosed Nuclei (%) [1]: 15%
Population Tubulin-Different-Phenotype (%) [1]: 27%
Total Cell Count [1]: 128
Population Apoptotic (%) [2]: 32%
Population Fragmented Nuclei (%) [2]: 21%
Population Healthy Nuclei (%) [2]: 54%
Population Hoechst High Intensity Objects (%) [2]: 5%
Population Membrane Permeable-Phenotype (%) [2]: 2%
Population Mitochondria Different-Phenotype (%) [2]: 17%
Population Mitotic Cells (%) [2]: 67%
Population Normal (%) [2]: 94%
Population Pyknosed Nuclei (%) [2]: 23%
Population Tubulin-Different-Phenotype (%) [2]: 41%
Total Cell Count [2]: 167
Population Apoptotic (%) [3]: 41%
Population Fragmented Nuclei (%) [3]: 22%
Population Healthy Nuclei (%) [3]: 63%
Population Hoechst High Intensity Objects (%) [3]: 1%
Population Membrane Permeable-Phenotype (%) [3]: 0%
Population Mitochondria Different-Phenotype (%) [3]: 18%
Population Mitotic Cells (%) [3]: 58%
Population Normal (%) [3]: 98%
Population Pyknosed Nuclei (%) [3]: 14%
Population Tubulin-Different-Phenotype (%) [3]: 69%
Total Cell Count [3]: 221
Population Apoptotic (%) [4]: 38%
Population Fragmented Nuclei (%) [4]: 32%
Population Healthy Nuclei (%) [4]: 37%
Population Hoechst High Intensity Objects (%) [4]: 3%
Population Mitochondria Different-Phenotype (%) [4]: 19%
Population Mitotic Cells (%) [4]: 61%
Population Normal (%) [4]: 96%
Population Pyknosed Nuclei (%) [4]: 29%
Population Tubulin-Different-Phenotype (%) [4]: 80%
Total Cell Count [4]: 186
Population Apoptotic (%) [5]: 50%
Population Fragmented Nuclei (%) [5]: 22%
Population Healthy Nuclei (%) [5]: 68%
Population Hoechst High Intensity Objects (%) [5]: 0%
Population Membrane Permeable-Phenotype (%) [5]: 0%
Population Mitochondria Different-Phenotype (%) [5]: 5%
Population Mitotic Cells (%) [5]: 50%
Population Normal (%) [5]: 99%
Population Pyknosed Nuclei (%) [5]: 9%
Population Tubulin-Different-Phenotype (%) [5]: 30%
Total Cell Count [5]: 127
Population Apoptotic (%) [6]: 55%
Population Fragmented Nuclei (%) [6]: 27%
Population Healthy Nuclei (%) [6]: 54%
Population Hoechst High Intensity Objects (%) [6]: 9%
Population Membrane Permeable-Phenotype (%) [6]: 3%
Population Mitochondria Different-Phenotype (%) [6]: 20%
Population Mitotic Cells (%) [6]: 44%
Population Normal (%) [6]: 90%
Population Pyknosed Nuclei (%) [6]: 17%
Population Tubulin-Different-Phenotype (%) [6]: 41%
Total Cell Count [6]: 184
Population Apoptotic (%) [7]: 70%
Population Fragmented Nuclei (%) [7]: 22%
Population Healthy Nuclei (%) [7]: 66%
Population Hoechst High Intensity Objects (%) [7]: 3%
Population Membrane Permeable-Phenotype (%) [7]: 0%
Population Mitochondria Different-Phenotype (%) [7]: 22%
Population Mitotic Cells (%) [7]: 29%
Population Normal (%) [7]: 96%
Population Pyknosed Nuclei (%) [7]: 10%
Population Tubulin-Different-Phenotype (%) [7]: 76%
Total Cell Count [7]: 231
Population Apoptotic (%) [8]: 59%
Population Fragmented Nuclei (%) [8]: 30%
Population Healthy Nuclei (%) [8]: 46%
Population Hoechst High Intensity Objects (%) [8]: 4%
Population Membrane Permeable-Phenotype (%) [8]: 2%
Population Mitochondria Different-Phenotype (%) [8]: 32%
Population Mitotic Cells (%) [8]: 40%
Population Normal (%) [8]: 95%
Population Pyknosed Nuclei (%) [8]: 23%
Population Tubulin-Different-Phenotype (%) [8]: 82%
Total Cell Count [8]: 189
Population Apoptotic (%) [9]: 66%
Population Fragmented Nuclei (%) [9]: 23%
Population Healthy Nuclei (%) [9]: 67%
Population Hoechst High Intensity Objects (%) [9]: 2%
Population Membrane Permeable-Phenotype (%) [9]: 1%
Population Mitochondria Different-Phenotype (%) [9]: 3%
Population Mitotic Cells (%) [9]: 33%
Population Normal (%) [9]: 97%
Population Pyknosed Nuclei (%) [9]: 8%
Population Tubulin-Different-Phenotype (%) [9]: 29%
Total Cell Count [9]: 137
Population Apoptotic (%) [10]: 51%
Population Fragmented Nuclei (%) [10]: 32%
Population Healthy Nuclei (%) [10]: 51%
Population Hoechst High Intensity Objects (%) [10]: 5%
Population Membrane Permeable-Phenotype (%) [10]: 2%
Population Mitochondria Different-Phenotype (%) [10]: 23%
Population Mitotic Cells (%) [10]: 48%
Population Normal (%) [10]: 94%
Population Pyknosed Nuclei (%) [10]: 15%
Population Tubulin-Different-Phenotype (%) [10]: 49%
Total Cell Count [10]: 193
Population Apoptotic (%) [11]: 83%
Population Fragmented Nuclei (%) [11]: 19%
Population Healthy Nuclei (%) [11]: 72%
Population Hoechst High Intensity Objects (%) [11]: 3%
Population Membrane Permeable-Phenotype (%) [11]: 0%
Population Mitochondria Different-Phenotype (%) [11]: 22%
Population Mitotic Cells (%) [11]: 16%
Population Normal (%) [11]: 96%
Population Pyknosed Nuclei (%) [11]: 8%
Population Tubulin-Different-Phenotype (%) [11]: 85%
Total Cell Count [11]: 232
Population Apoptotic (%) [12]: 60%
Population Fragmented Nuclei (%) [12]: 33%
Population Healthy Nuclei (%) [12]: 57%
Population Mitochondria Different-Phenotype (%) [12]: 16%
Population Mitotic Cells (%) [12]: 40%
Total Cell Count [12]: 231
